From PubChem
STAT1 blocker – inhibitors of IFN-gamma induced STAT1 signaling | NIH 3T3 STAT1-luciferase reporter, luminescence | inhibition, % at 5.5 µM | 200,000 compounds, 0.35% hits;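 active = inhibition above a set limit, the mean inhibition across all tested compounds plus 3 SD, cut at about 34% in these data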;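 note: 0% = IFN-gamma with DMSO and 100% = IFN-gamma with 300 µM nifuroxazide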
STAT1 act – increases IFN-gamma driven STAT1 reporter signal; 200,000 compounds, 2.6% hits; AID 932; activation (% of control), % at 5.5 µM; NIH 3T3 STAT1-luciferase reporter, luminescence; 100% = IFN-gamma alone, no compound;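 active = activation above the screen-wide mean activation plus 3 SD, cut at about 130% in these data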;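 note: raw ratio to IFN-gamma control signal so 100% means no change and 0% no light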
FLuc act counter – affects firefly luciferase, flagging false hits in luciferase stimulation screens. P08659. ATPlite luciferase biochemical, luminescence, 10 min; 0 = ATP-free wells, 1 = DMSO control. activation factor at 10 µM. 200,000 tested, under 10 active;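 active = luciferase activation factor, scaled between plate controls, of at least 2 with compound at 10 µM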
Target sequence (P08659 whole entry, looked up): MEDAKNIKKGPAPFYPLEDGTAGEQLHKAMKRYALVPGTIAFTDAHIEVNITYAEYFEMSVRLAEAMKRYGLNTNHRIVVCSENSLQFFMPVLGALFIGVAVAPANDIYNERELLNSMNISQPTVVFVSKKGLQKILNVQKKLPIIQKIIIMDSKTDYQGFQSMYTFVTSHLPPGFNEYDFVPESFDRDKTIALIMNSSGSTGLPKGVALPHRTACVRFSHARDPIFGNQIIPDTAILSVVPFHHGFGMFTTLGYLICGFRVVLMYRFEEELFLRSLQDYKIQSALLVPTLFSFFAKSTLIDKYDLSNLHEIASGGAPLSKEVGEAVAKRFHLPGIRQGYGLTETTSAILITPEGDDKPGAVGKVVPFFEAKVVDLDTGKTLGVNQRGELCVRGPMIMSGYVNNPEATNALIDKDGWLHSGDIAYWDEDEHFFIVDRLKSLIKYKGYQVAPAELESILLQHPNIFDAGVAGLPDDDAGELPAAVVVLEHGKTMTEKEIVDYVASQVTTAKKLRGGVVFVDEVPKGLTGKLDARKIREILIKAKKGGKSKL
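test system = cell-free luciferase reagent | medium = PBS as buffer for the ATP substrate | dosing = test compounds dosed from 2 mM stocks in 100% DMSO | incubation = 10 min at ambient temperature | detection = luminescence measurement of luciferase light output | benchmarks = low control with PBS replacing ATP, high control enzyme plus ATP without compound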
STAT3 activator – STAT3 signaling activation | U3A cells, IL-6 STAT3-luciferase reporter, luminescence; 100% = signal with IL-6 EC80 alone | activation (% of control), % at 5.6 µM | 190,000 compounds, 0.91% hits;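 active = activation above the screen-wide mean of compound activation plus 3 SD, cut at about 130% in these data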;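 note: 0% = background luminescence of wells with medium and substrate only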
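Material: STAT3-luciferase reporter U3A cells; Probe or stimulus: IL-6 (33 ng/mL); Incubation: compound pre-incubation 1 h before IL-6, then 6 h stimulation at 37 °C; Technique: luminescence from STAT3-driven luciferase reporter; Evaluation: % activation versus median of IL-6-stimulated wells; Controls: IL-6-only high control.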
FLuc inhib CS – inhibits firefly luciferase, flagging false hits in luciferase inhibition screens. P08659. ATPLite firefly luciferase biochemical luminescence, 10 min. inhibition, % at 10 µM. 200,000 compounds, 1.5% hits;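 active = inhibition above about 50% when tested at 10 µM, limit read from the data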
STAT3 blocker – inhibitors of IL-6 induced STAT3 signaling. U3A cells, IL-6 STAT3-luciferase reporter, luminescence; host cell line lacks STAT1. inhibition, % at 5.5 µM. 190,000 compounds, 0.89% hits;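 active = inhibition above the mean inhibition across all screened compounds plus 3 SD, cut at about 44% in these data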;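 note: 0% = DMSO only wells and 100% = 100 µM nifuroxazide control wells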
* marks the source's active call; other numbers are inactive results. A selection: hits, their analogues and other compounds. The true share with any hit is near 4.9%.

CC(C)(C)c1ccc(-c2nc(-c3ccncc3)no2)cc1 was read as STAT1 blocker -32.9, STAT1 act 130.4*, FLuc act counter 0.6, STAT3 activator 69.2, FLuc inhib CS 37.0 and STAT3 blocker 40.9.
For COc1ccc(C2NN=C(c3ccc(C)cc3)S2)cc1OC (stereo not given) the results were STAT1 blocker -40.4, STAT1 act 136.1*, FLuc act counter 0.2, STAT3 activator 94.5, FLuc inhib CS 78.9* and STAT3 blocker 10.1.
Screening CCCNC(=S)N1CCN(CC)CC1 returned STAT1 blocker 1.1, STAT1 act 99.1, FLuc act counter 1.1, STAT3 activator 92.8, FLuc inhib CS -9.2 and STAT3 blocker 8.7.
For Cc1ccc(NC(=O)C(=O)NCC2CCCO2)cc1 (stereo not given) the results were STAT1 blocker -43.8, STAT1 act 136.8*, FLuc act counter 0.9, STAT3 activator 98.2, FLuc inhib CS 10.0 and STAT3 blocker 6.9.
Screening COc1ccc(-c2cn3cc(C(=O)NN)ccc3n2)cc1 returned STAT1 blocker -22.4, STAT1 act 118.7, FLuc act counter 0.5, STAT3 activator 66.3, FLuc inhib CS 49.6 and STAT3 blocker 42.4.
`CN(C)c1ccc(NC(=O)CCn2c(=S)oc3ccccc32)cc1` gave STAT1 blocker -33.5, STAT1 act 133.6*, FLuc act counter 1, STAT3 activator 101.8, FLuc inhib CS 2.1 and STAT3 blocker 2.9.
`Cc1ccccc1NC(=S)c1nc2ccccc2[nH]1` gave STAT1 blocker -25.9, STAT1 act 123.0, FLuc act counter 0.6, STAT3 activator 123.8, FLuc inhib CS 36.1 and STAT3 blocker -31.8.
Screening CCn1c(C)nc2cc(-c3nc4n(n3)Cc3ccccc3-4)ccc21 returned STAT1 blocker 96.2*, STAT1 act 10.3, FLuc act counter 0, STAT3 activator 7.2, FLuc inhib CS 98.2* and STAT3 blocker 115.2*.
`CN(C)/C=C/C(=O)c1ccc(Oc2ccccc2)cc1` gave STAT1 blocker -42.1, STAT1 act 135.3*, FLuc act counter 0.3, STAT3 activator 94.3, FLuc inhib CS 75.0* and STAT3 blocker 11.6.
Screening Cc1ccc(OCC(=O)Nc2ccc3c4c(cccc24)CC3)c(C)c1 returned STAT1 blocker 0.9, STAT1 act 99.2, FLuc act counter 1, STAT3 activator 92.7, FLuc inhib CS -3.0 and STAT3 blocker 10.7.
Screening Cc1onc(-c2c(F)cccc2Cl)c1C(=O)OCC(=O)NC(c1ccccc1)c1ccccc1 returned STAT1 blocker 1.6, STAT1 act 98.6, FLuc act counter 1, STAT3 activator 104.3, FLuc inhib CS -3.9 and STAT3 blocker 1.0.
C/C(=N\NC(=O)c1ccccc1)c1ccccc1F was read as STAT1 blocker -36.6, STAT1 act 132.4*, FLuc act counter 0.6, STAT3 activator 105.5, FLuc inhib CS 37.6 and STAT3 blocker 0.6.
`CCN(CC)c1ccc(/C=C/C(=O)C2C(=O)C=C(C)OC2=O)cc1` (stereo not given) gave STAT1 blocker -43.5, STAT1 act 137.5*, FLuc act counter 0.5, STAT3 activator 123.5, FLuc inhib CS 49.4 and STAT3 blocker -16.3.
O=C(NNc1nc2ccc(Cl)cc2s1)c1cc(-c2cccs2)nc2ccccc12 was read as STAT1 blocker -4.3, STAT1 act 104.0, FLuc act counter 1, STAT3 activator 102.0, FLuc inhib CS -4.2 and STAT3 blocker -2.4.
`CCSc1ccc(-c2ccco2)nn1` gave STAT1 blocker -17.9, STAT1 act 116.7, FLuc act counter 0.8, STAT3 activator 101.1, FLuc inhib CS 18.3 and STAT3 blocker 3.5.
For O=C(CCCCn1c(=O)c2ccccc2n(Cc2ccccc2)c1=O)NC1CCN(Cc2ccccc2)CC1 the results were STAT1 blocker -2.9, STAT1 act 101.6, FLuc act counter 1, STAT3 activator 108.2, FLuc inhib CS -2.5 and STAT3 blocker -8.8.
For Cc1ccc(-c2nc(NCc3ccco3)n(S(C)(=O)=O)n2)cc1 the results were STAT1 blocker -50.9, STAT1 act 144.0*, FLuc act counter 1, STAT3 activator 113.9, FLuc inhib CS -2.5 and STAT3 blocker -9.1.
For COc1ccc(/C=C/C(=O)c2c(C)nc3ccccn23)cc1 the results were STAT1 blocker -44.8, STAT1 act 140.9*, FLuc act counter 0.8, STAT3 activator 100.9, FLuc inhib CS 19.4 and STAT3 blocker 4.9.
`Cc1ccccc1Nc1c(-c2ccc(N3CCOCC3)cc2)nc2ncccn12` gave STAT1 blocker -5.9, STAT1 act 104.7, FLuc act counter 0.4, STAT3 activator 88.9, FLuc inhib CS 59.0* and STAT3 blocker 22.8.
For COc1ccccc1N(C(=O)c1cncc(Br)c1)c1nc(-c2ccc(C)cc2)cs1 the results were STAT1 blocker -7.1, STAT1 act 106.3, FLuc act counter 1, STAT3 activator 103.4, FLuc inhib CS -1.7 and STAT3 blocker -3.9.
Cc1[nH]n(-c2ccc([N+](=O)[O-])cc2)c(=O)c1C=NCCc1c(C)[nH]c2ccccc12 was read as STAT1 blocker 0.7, STAT1 act 99.4, FLuc act counter 1, STAT3 activator 81.4, FLuc inhib CS 0.7 and STAT3 blocker 23.9.
For COc1ccc(C2N(Cc3ccccc3)CCN2Cc2ccccc2)cc1[N+](=O)[O-] the results were STAT1 blocker 5.6, STAT1 act 94.1, FLuc act counter 1.1, STAT3 activator 102.2, FLuc inhib CS -8.0 and STAT3 blocker 4.7.
CC(=O)Nc1cccc(/C(C)=N/NC(=O)c2cccs2)c1 was read as STAT1 blocker -42.7, STAT1 act 140.2*, FLuc act counter 0.9, STAT3 activator 108.2, FLuc inhib CS 10.6 and STAT3 blocker -11.8.
Screening Cc1nn(-c2ccccc2)c(Cl)c1/C=N/NC(=O)c1ccco1 returned STAT1 blocker -45.4, STAT1 act 140.8*, FLuc act counter 0.4, STAT3 activator 95.0, FLuc inhib CS 57.5* and STAT3 blocker 15.9.
CC(=O)Nc1ccc2c(c1)OCCO2 was read as STAT1 blocker -2.5, STAT1 act 102.3, FLuc act counter 1.1, STAT3 activator 101.6, FLuc inhib CS -6.4 and STAT3 blocker 2.1.
For COc1ccc(-c2noc(-c3ccccc3-c3ccccc3)n2)cc1 the results were STAT1 blocker -0.9, STAT1 act 100.9, FLuc act counter 1, STAT3 activator 84.1, FLuc inhib CS -4.3 and STAT3 blocker 23.2.
NC(=O)c1ncc(C(F)(F)F)cc1Oc1cccnc1 was read as STAT1 blocker -0.5, STAT1 act 100.3, FLuc act counter 1.1, STAT3 activator 100.2, FLuc inhib CS -8.0 and STAT3 blocker 4.6.
Screening CCn1c(=O)cc(SCC(=O)Nc2cccc(C)n2)c2ccccc21 returned STAT1 blocker 15.4, STAT1 act 85.2, FLuc act counter 1, STAT3 activator 75.2, FLuc inhib CS -4.3 and STAT3 blocker 33.4.
